# Assay outcomes from PubChem BioAssay.
# An excerpt weighted towards active compounds, which were near 1.4% of everything screened.
# Arrestin-AP2 inh – blocks beta-arrestin peptide binding to AP2 adaptin; AID 504490; FITC-arrestin peptide / GST-AP2 beads, flow cytometry; AP2 beta2 appendage carries R879A mutation; 340,000 compounds, 0.31% hits; inhibition, % at 10 µM;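 active = inhibition above a set limit, near 3 SD of compounds lacking own fluorescence, cut at about 54% in these data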;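 also: plate controls were DMSO wells for no effect and 5 µM unlabelled arrestin peptide for full effect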
#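 System: GST-tagged AP2 beta2-adaptin appendage (R879A) on 4 µm glutathione beads / Reagent: FITC-arrestin peptide, 50 nM / Detection: HyperCyt-sampled flow cytometry, FL1 channel, ex 488/em 535 nm / Timing: 12 min plus 1 h, RT / Buffer or medium: PBS plus Tween 20 (0.05%) and BSA (0.1%)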
# CAL PDZ FP-1 – CAL PDZ (human) peptide binding inhibition | 300,000 compounds, 0.92% hits | AID 602252 | Q9HD26 | inhibition, % at 24.9 µM | purified CAL PDZ, TMR-peptide fluorescence polarization, 1 h;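 active = mean inhibition of at least 30% with at least half of replicates also reaching 30%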;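 also: 0% = DMSO neutral control and 100% = excess unlabeled competitor peptide PRC23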
# CAL PDZ FP-2 – human CAL PDZ-peptide interaction inhibition | Q9HD26 | purified CAL PDZ, TMR-peptide fluorescence polarization, 1 h | inhibition, % at 20 µM | 330,000 compounds, 0.02% hits | AID 504414;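 active = highest replicate inhibition of at least 40%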;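 also: plate controls were DMSO neutral control wells for no effect and unlabeled competitor peptide control wells for full effect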
#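 Material: tagged CAL PDZ domain; buffer or medium: 25 mM sodium phosphate pH 7.4, 150 mM NaCl, TCEP, IgG, Thesit; compound dosing: single point, 20 µM; schedule: 1 h incubation at room temperature before polarization reading; measured by: FP readout, S and P plane fluorescence; read-out basis: percent inhibition from loss of millipolarization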
# DDE Tn7 FP inh – inhibitors of Tn7 peptide binding to human fibrin DD(E); P02675; FP displacement of FITC-Tn7 peptide from fibrin DD(E); 0% = median of compound wells per plate; inhibition, % at 8.3 µM; 370,000 compounds, 0.13% hits; AID 720508;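 active = inhibition above the mean of compounds falling within the control limits plus 3 SD of them, cut at about 14% in these data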;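 also: 0% = plate median of compound wells and 100% = 10 µM Aha-Tn7 peptide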
# Target sequence (P02675 whole entry, looked up): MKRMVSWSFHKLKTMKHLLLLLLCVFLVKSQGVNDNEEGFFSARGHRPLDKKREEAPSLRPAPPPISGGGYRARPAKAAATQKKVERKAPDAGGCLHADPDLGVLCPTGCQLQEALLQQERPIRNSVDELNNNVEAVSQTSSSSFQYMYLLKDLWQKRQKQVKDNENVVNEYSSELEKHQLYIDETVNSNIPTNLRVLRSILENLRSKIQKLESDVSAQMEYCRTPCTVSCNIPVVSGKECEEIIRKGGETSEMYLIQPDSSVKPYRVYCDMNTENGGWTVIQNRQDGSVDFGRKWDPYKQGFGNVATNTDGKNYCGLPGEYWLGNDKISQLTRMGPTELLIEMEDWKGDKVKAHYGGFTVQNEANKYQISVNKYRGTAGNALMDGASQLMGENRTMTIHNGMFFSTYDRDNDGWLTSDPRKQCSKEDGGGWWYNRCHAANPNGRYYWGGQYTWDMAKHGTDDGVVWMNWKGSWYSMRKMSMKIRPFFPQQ
#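 Assay system: human fibrin DD(E) protein / Input: 2 µM fibrin DD(E) / Benchmarks: high control of 10 µM Aha-Tn7 peptide / Measured by: fluorescence polarization of the labelled Tn7 tracer / Medium: Tris buffer with calcium and detergent, pH 7.8 / Timing: 10 min compound pre-incubation, 3 h probe incubation at room temperature / Repeats: one replicate per compound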
# DDE Tn6 FP inh – disrupts Tn6 cyclic peptide binding to fibrin D-Dimer-E complex | P02675 | Fibrin DD(E) TRITC-Tn6 fluorescence polarization displacement | inhibition, % at 8.3 µM | 370,000 compounds, 0.21% hits;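 active = inhibition above a per-campaign cutoff: mean of compounds within control limits plus 3 SD, cut at about 15% in these data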;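 also: 0% = median of all compound wells on the plate and 100% = blocking peptide control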
# DDE Tn7 confirm – DD(E)-Tn7 binding inhibition, FP confirmation; shares compounds with DDE Tn7 FP inh; FP displacement of TRITC-Tn7 peptide from DD(E); 0% set at plate's compound-well median; inhibition, % at 8.3 µM; 460 compounds, 5% hits;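 active = inhibition above the campaign cutoff, the mean of compounds within control limits plus 3 SD, cut at about 14% in these data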;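 also: 100% = median FP of high control wells holding Aha-Tn7 inhibitor peptide; displacers lower polarization since freed probe rises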
# Tn7 DDE ctr – counter-screen for inhibitors of Tn7 peptide binding to fibrin DD(E). shares compounds with DDE Tn7 FP inh. TRITC-Tn7 probe displacement, fluorescence polarization. inhibition, % at 8.3 µM. 460 compounds, 3% hits;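 active = inhibition above the cutoff, the mean of compounds lying between the control bounds plus 3 SD of those compounds, cut at about 17% in these data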;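 also: 0% = median of compound sample wells and 100% = excess unlabeled Aha-Tn7 peptide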
# * = called active by the depositor; . = no result given.
SMILES,Arrestin-AP2 inh,CAL PDZ FP-1,CAL PDZ FP-2,DDE Tn7 FP inh,DDE Tn6 FP inh,DDE Tn7 confirm,Tn7 DDE ctr
O=C(c1cc(F)cc(F)c1)N1CCCC(c2nc(-c3cccs3)no2)C1 (stereo not given),.,.,.,-9,-2,.,.
O=C1CCCC2=C1C(c1ccsc1)CC(=O)N2c1ccccc1F (stereo not given),-6,-2,-3,15*,4,1,-2
O=C(c1ccccc1)c1ccc2c(c1)OCCOCCOCCOCCO2,0,-4,0,14*,10,-2,-6
CSc1ccccc1NC(=O)COC(=O)c1cnc(C)cn1,18,-5,1,14*,-2,-1,-6
COc1ccc(/C=C/C(=O)OCC(=O)NC(C)CCc2ccccc2)cc1OC (stereo not given),-12,-6,0,14*,7,1,-2
Cc1cc(C)n(-c2ccc(C(=O)O)cc2)n1,3,-3,-4,14*,9,0,0
O=C(NCc1ccccc1)OCCN1C(=O)CCC12CCC(c1ccccc1)CC2 (stereo not given),.,.,.,-3,6,.,.
COc1ccccc1N(CC(=O)NCCSCc1ccccc1)S(C)(=O)=O,3,.,-1,14*,2,-2,-5
COC(=O)C1CN(Cc2cn(CCC3OCCO3)nn2)CCS(=O)(=O)N1Cc1ccc(C)cc1 (stereo not given),.,.,.,-2,6,.,.
Cc1ccc(NC(=S)NCc2ccc(Cl)cc2)c(OC(F)F)c1,26,1,-3,14*,7,11,0
CN1CCN(C(=O)C2=C[C@H](C(C)(C)C)C[C@H](OCCCCO)O2)CC1,-4,-4,0,4,-5,.,.
CCc1nc2ccc(C(=O)NCCc3ccccc3OC)cc2nc1CC,-9,-4,-4,14*,6,4,6
CCC[C@H]1[C@@H](NC(=O)c2ccc(OC)cc2)CC[C@@]23CCCN2C(=O)CCC[C@@H]13,.,.,.,-2,2,.,.
O=C(CNS(=O)(=O)c1cc2ccccc2s1)N1CCN(c2ccccn2)CC1,.,.,.,6,12,.,.
Cc1ccccc1NC(=O)COc1coc(CN2CCCc3ccccc32)cc1=O,9,-1,0,15*,2,1,-4
C[C@H]1[C@@H](c2ccccc2)OC(O)([C@H](Cc2ccccc2)NC(=O)OC(C)(C)C)CN1C (stereo not given in full),.,.,.,-8,-6,.,.
O=C1CC(O)C(Cc2ccccc2)N1 (stereo not given),.,.,.,5,-6,.,.
COc1ccc(-c2cc(C(F)F)n3ncc(C(=O)Nc4c(C)n(C)n(-c5ccccc5)c4=O)c3n2)cc1,32,5,-1,5,-5,.,.
CN(C(=O)c1cccc(NC(=O)Cc2cccc(NC(=O)C3CCN(C(=O)C4CCCCC4)CC3)c2)c1)C1CC1,14,-1,-1,15*,-4,4,-5
COc1ccc(CNC(=O)C(OC(=O)c2ccco2)c2ccccc2F)cc1 (stereo not given),-5,.,-1,14*,-3,5,5
COC(=O)C1CN(Cc2cn(Cc3ccc(Cl)cc3)nn2)CCS(=O)(=O)N1Cc1ccc(Cl)cc1 (stereo not given),.,.,.,-6,2,.,.
CC(=O)Nc1ccc(S(=O)(=O)NCCC(=O)Nc2cccc(Cl)c2)cc1,11,-10,-3,2,-3,.,.
CC(CCc1ccco1)NC(=O)Cn1ncc2c(=O)oc3ccccc3c21 (stereo not given),12,.,-1,15*,-6,0,-4
O=C(Nc1ccc(S(=O)(=O)N2CCCCC2)cc1)c1ccc(=O)[nH]c1,23,-3,-2,-4,-6,.,.
COc1ccccc1-c1cc(N)n(S(=O)(=O)c2ccc(F)c(C)c2)n1,5,.,-1,14*,6,-2,-8
SMILES,Arrestin-AP2 inh,CAL PDZ FP-1,CAL PDZ FP-2,DDE Tn7 FP inh,DDE Tn6 FP inh,DDE Tn7 confirm,Tn7 DDE ctr
C=CCOc1ccc(/C=C/C(=O)N2CCCN(S(=O)(=O)c3c(C)noc3C)CC2)cc1,-12,-3,-2,15*,8,6,-2
O=C(CSc1nc2ccc(Nc3nc(N4CCOCC4)nc(N4CCOCC4)n3)cc2s1)Nc1ccccc1F,-11,-3,-2,16*,9,5,-10
O=C(Nc1cc(S(=O)(=O)N2CCOCC2)ccc1N1CCCC1)c1cc(=O)[nH]c2ccccc12,-1,0,-2,-1,1,.,.
CCO/C=C1\SC(=S)N(c2ccc(Cl)cc2)C1=O,-4,-3,0,6,3,.,.
NS(=O)(=O)c1ccc(NC(=O)CSc2ncnc3ccccc23)cc1,2,0,-3,14*,6,1,3
O=C(c1ccccc1N1CCOCC1)N1CCCC(Nc2ccc(F)cc2)C1 (stereo not given),21,-5,0,0,2,.,.
CC(C)NC(=O)CCn1nnc(-c2cccs2)n1,.,.,.,1,-10,.,.
O=C(Nc1ccc(C(F)(F)F)cc1Cl)c1ccc(Cn2cc(Br)cn2)o1,-3,-3,-2,7,3,.,.
COc1cc(O)c(C(CCN2CCOCC2)c2ccc(N(C)C)cc2)c(OC)c1 (stereo not given),10,-2,0,14*,10,-7,-6
CC(=O)Nc1ccc(NC(=O)CCCCCN2C(=O)c3ccccc3C2=O)cc1,2,10,0,14*,3,-5,-5
COC(=O)[C@]12C[C@H](CC(=O)NCCc3ccccc3OC)C(=O)N(Cc3ccc4c(c3)OCO4)C1=C[C@H](C(C)C)O[C@@H]2C1CC1,.,.,.,1,-5,.,.
Cc1nc2cc(C(=O)N3CCN(C(=O)C(C)(C)C)CC3)ccc2n1C1CCCC1,.,.,.,-4,2,.,.
CC(C)CN1C[C@@H]2CSCCS(=O)(=O)N2C1=O,.,.,.,-1,4,.,.
O=C(CCc1ccccc1)N[C@H]1[C@@H](OC(=O)c2ccco2)CCC[C@]12C(=O)N(Cc1ccccc1)c1ccccc12,.,.,.,-3,0,.,.
COc1ccccc1N(C)S(=O)(=O)c1ccc(C(=O)OCC(=O)NCC(F)(F)F)cc1,2,-1,-2,14*,-4,-2,-9
NC(=O)C(CCc1nc2ccccc2[nH]1)NS(=O)(=O)c1ccccc1 (stereo not given),.,.,.,15*,5,6,0
COC(=O)c1cc2occc2n1CC(=O)Nc1ccc(C)cc1C,0,-2,-1,14*,1,5,1
COC(=O)C[C@H]1CC[C@@H]2[C@H](COc3ccc(NS(C)(=O)=O)cc3C(=O)N2C)O1,.,.,.,-4,-2,.,.
